The record followed here is ChEMBL document CHEMBL3259667, “Bis-aryloxadiazoles as effective activators of the aryl hydrocarbon receptor” (Bioorg Med Chem Lett, 2014).

Common to all, as to type: cell-based
For data set [1], the target named is T1, Aryl hydrocarbon receptor (Mus musculus, UniProt P30561).
T1 sequence (P30561 whole entry): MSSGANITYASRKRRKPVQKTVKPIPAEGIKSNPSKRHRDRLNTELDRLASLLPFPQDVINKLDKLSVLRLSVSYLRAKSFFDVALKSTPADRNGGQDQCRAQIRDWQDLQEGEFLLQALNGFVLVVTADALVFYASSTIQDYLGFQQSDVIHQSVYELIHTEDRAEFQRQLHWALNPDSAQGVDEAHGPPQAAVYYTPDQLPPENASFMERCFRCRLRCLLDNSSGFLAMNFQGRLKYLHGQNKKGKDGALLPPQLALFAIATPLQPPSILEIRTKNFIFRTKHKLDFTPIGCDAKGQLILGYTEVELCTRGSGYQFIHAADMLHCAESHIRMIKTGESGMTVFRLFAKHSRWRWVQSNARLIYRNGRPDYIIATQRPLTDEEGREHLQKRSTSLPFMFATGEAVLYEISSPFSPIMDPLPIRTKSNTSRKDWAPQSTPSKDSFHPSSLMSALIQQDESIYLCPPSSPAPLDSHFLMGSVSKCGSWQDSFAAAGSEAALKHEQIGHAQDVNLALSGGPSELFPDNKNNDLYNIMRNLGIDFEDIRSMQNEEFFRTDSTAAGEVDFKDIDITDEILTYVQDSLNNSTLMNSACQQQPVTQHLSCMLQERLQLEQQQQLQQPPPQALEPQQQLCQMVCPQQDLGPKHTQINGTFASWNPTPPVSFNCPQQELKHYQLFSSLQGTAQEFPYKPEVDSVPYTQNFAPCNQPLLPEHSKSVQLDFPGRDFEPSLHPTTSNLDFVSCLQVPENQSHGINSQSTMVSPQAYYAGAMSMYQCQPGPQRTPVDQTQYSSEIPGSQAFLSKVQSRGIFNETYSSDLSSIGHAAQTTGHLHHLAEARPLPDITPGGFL
Description: Agonist activity at AHR in mouse HC11 cells assessed as upregulation of Cyp1a1 gene expression at 10 uM after 48 hrs by RT-PCR analysis relative to control. As to conditions: hc11, 48 h; call rule not given here. An outline of the steps:
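HC11 mammary epithelial cells were exposed for 48 hours to 10 μM compound. Expression of the AHR target gene Cyp1a1 served as the activity read-out.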

Data set [2] addresses T1, Aryl hydrocarbon receptor. The data set can be described thus: Agonist activity at AHR in FVB/N mouse primary mammary epithelial cells assessed as upregulation of desmoglein-3 protein level at 10 uM after 144 hrs by Western blot analysis in presence of FGF2. As to conditions: epithelial cell.
In data set [3] the target is T1, Aryl hydrocarbon receptor. The data set can be described thus: Agonist activity at AHR in FVB/N mouse primary mammary epithelial cells assessed as upregulation of desmoglein-3 protein level at 10 nM after 144 hrs by Western blot analysis in presence of FGF2. As to conditions: epithelial cell, 0.01 µM.

Consider `O=[N+]([O-])c1cc(Cl)ccc1-c1nc(-c2ccncc2)no1`, for which the Activity in data set [1] is reported as 8.25%.
Turning to `COC(=O)c1cccc(-c2noc(-c3ccccc3F)n2)c1`, in data set [1], the Activity amounted to 0.29%.
For `Clc1ccc(-c2nc(-c3ccncc3)no2)c(Cl)c1`, in data set [1], the Activity came to 0.37%.
Regarding `Clc1ccc(-c2nc(-c3ccncc3)no2)c(Cl)c1Cl`, the Activity in data set [1] worked out at 0.53%.
`Clc1ccc(-c2nc(-c3ccccc3)no2)c(Cl)c1`: the Activity is 128.53% in data set [1] and “Active” in data set [2].
The matching figures for `Nc1cc(Cl)ccc1-c1nc(-c2ccccc2)no1`: 638.8% and “Active”.
For the molecule `O=[N+]([O-])c1cc(C(F)(F)F)ccc1-c1nc(-c2ccccc2)no1`, in data set [1], the Activity amounted to 0.36%.
Still for that read-out and setting: to `COc1ccc(-c2nc(-c3ccccc3)no2)c([N+](=O)[O-])c1` belongs 0.42%.
The same measure, in the same setting: to `O=[N+]([O-])c1cc(O)ccc1-c1nc(-c2ccccc2)no1` belongs 0.25%; to `COC(=O)Oc1ccc(-c2nc(-c3ccccc3)no2)c([N+](=O)[O-])c1`, 0.39%; to `C#CCOc1ccc(-c2nc(-c3ccccc3)no2)c([N+](=O)[O-])c1`, 2.43%.
On to `O=[N+]([O-])c1cc(F)ccc1-c1nc(-c2ccccc2)no1`, for which the Activity is listed as 122.64% in data set [1] and “Active” in data set [2].
Consider `Nc1cc(C(F)(F)F)ccc1-c1nc(-c2ccccc2)no1`, for which the results for the Activity in data set [1] and in data set [2] were 58.63% and “Active”, respectively.
For the molecule `Clc1ccc(-c2nc(-c3ccccc3)no2)c(Cl)c1Cl`, the results for the Activity in data set [1] and in data set [2] were 25.79% and “Not Active”, respectively.
On to `FC(F)(F)c1cccc(-c2noc(-c3ccc(Cl)cc3Cl)n2)c1`, for which the Activity in data set [1] is recorded as 1.84%; in data set [2] it was “Not Active”.
Take `COC(=O)c1cccc(-c2noc(-c3ccc(Cl)cc3Cl)n2)c1`: the Activity in data set [1] was 0.18%.
`Clc1ccc(-c2nc(-c3ccccc3Cl)no2)c(Cl)c1`: the Activity in data set [1] is 5.91%.
In the case of `Clc1cccc(-c2noc(-c3ccc(Cl)cc3Cl)n2)c1`, in data set [1], the Activity is 1.59%.
Same read-out and setting: to `Clc1ccc(-c2noc(-c3ccc(Cl)cc3Cl)n2)cc1` belongs 8.15%; to `C#CCOc1ccc(-c2noc(-c3ccc(Cl)cc3Cl)n2)cc1`, 0.66%; to `C#CCOc1ccc(-c2noc(-c3ccc(Cl)cc3[N+](=O)[O-])n2)cc1`, 0.29%.
The same measure, in the same setting: with `C=CCOc1ccc(-c2noc(-c3ccc(Cl)cc3N)n2)cc1` the figure was 0.62%.
Consider `C#CCOc1ccc(-c2noc(-c3ccc(Cl)cc3N)n2)cc1`, for which the Activity in data set [1] came to 0.38%.
In the case of `CC(=O)Oc1ccc(-c2nc(-c3ccncc3)no2)c([N+](=O)[O-])c1`, the Activity in data set [1] was determined as 0.35%.
For the molecule `Clc1cc2c(cc1Cl)Oc1cc(Cl)c(Cl)cc1O2` [2,3,7,8-TETRACHLORODIBENZO-P-DIOXIN], in data set [3], the outcome was Active.
For `O=C(O)c1cccc(-c2noc(-c3ccccc3F)n2)c1` [ATALUREN], in data set [1], the Activity is 3.71%.
